Usually IC50 stands for the concentration that inhibits the measured activity by half. Lower therefore signals greater potency in that assay. The Cmax is the maximum level reached in the sampled fluid or tissue. A word on the Tmax: it is the time at which the peak concentration occurs. What is called AUC(0-inf) is the area under the concentration-time curve extrapolated to infinity. By half-life is commonly meant the time in which the quantity being followed falls by half. The low end stands for rapid decline, the high end for slow decline. As usually defined, the bioavailability is the share of a dose that reaches the circulation, judged against a reference dose that is usually intravenous. High values mean good availability, low ones poor availability. For orientation: clearance means the rate of elimination divided by the concentration. A higher clearance goes with efficient removal. What is called solubility is the dissolved amount per volume that the medium holds. Higher therefore signals a readily soluble substance. A word on the logD: it is the decadic logarithm of the distribution of all forms, ionised or not, between an organic phase and buffer at a given pH. A higher logD goes with higher lipophilicity. As a reminder, the Papp A→B is the apparent permeability from the apical to the basolateral side of a cell layer.

≈ marks a conversion by molar mass, not a printed value. Calls of active or inactive are those of the source. The rule behind the calls is not given here.

Data set [1] concerns Rattus norvegicus. Description: Neuroprotective activity in Sprague-Dawley rat ischemia-reperfusion model measured as cell density in retinal ganglion cell layer at 100 mg/kg, po relative to control. Format: functional. An outline of the steps:
(§1)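 Male Sprague-Dawley rats (150-250 g) received oral doses as a suspension in 0.5% CMC, 15 min before ischemia and again after reperfusion. Controls received vehicle. HE-stained nuclei in the ganglion cell layer 1-2 mm from the optic disk were counted over a 250 µm width at three sites. Comparison by Student t-test.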

A short description of data set [2]: Volume of distribution in Sprague-Dawley rat at 3 mg/kg, iv. Format: ADME, organism-based. Also on record: dose 3 mg/kg, route intravenous. As to conditions: in vivo, read-out: Vdss. In outline:
(§2)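 Male Sprague-Dawley rats (200-250 g), single dose. Oral dosing as a suspension in 0.5% carboxymethyl cellulose; iv dosing at 10 mg/mL in 60% poly(ethylene glycol)/40% water. Plasma was taken from abdominal aorta blood under isoflurane at 0.1 (iv only), 0.25, 0.5, 1, 2, 4 and 8 h, with n = 4 or 5 per time point. Samples underwent solid-phase extraction and LC-MS/MS (MRM). Values are mean ± SD.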

The target of data set [3] is T1, Calpain-2 catalytic subunit (Sus scrofa, UniProt P43367).
T1 sequence (P43367 whole entry): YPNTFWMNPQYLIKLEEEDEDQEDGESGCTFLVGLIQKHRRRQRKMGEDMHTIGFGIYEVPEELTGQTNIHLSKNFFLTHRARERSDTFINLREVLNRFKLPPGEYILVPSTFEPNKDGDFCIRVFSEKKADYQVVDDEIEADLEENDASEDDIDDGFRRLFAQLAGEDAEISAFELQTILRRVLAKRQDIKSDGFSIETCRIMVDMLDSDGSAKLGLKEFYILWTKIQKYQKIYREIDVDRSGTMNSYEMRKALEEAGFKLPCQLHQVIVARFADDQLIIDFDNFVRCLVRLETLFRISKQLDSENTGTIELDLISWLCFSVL
Put plainly: Inhibition of porcein kidney m calpain. An outline of the steps:
(§3)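 Casein substrate at 0.5 mg/mL in 50 mM Tris-HCl pH 7.4 with 20 mM dithiothreitol and 1.0 nmol enzyme. Inhibitors were added in DMSO. Reaction was started with 20 mM CaCl2; blank wells received 1 mM EDTA instead. Incubation ran 60 min at 30 °C. Percent inhibition came from OD differences. IC50 is the mean of two independent determinations.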

In data set [4] the test system is Rattus norvegicus. Put plainly: Neuroprotective activity in Sprague-Dawley rat ischemia-reperfusion model measured as cell density in retinal ganglion cell layer at 30 mg/kg, po relative to control. Format: functional, organism-based. Also on record: dose 30 mg/kg. An outline of the steps:
as §1

Data set [5] can be described thus: Cmax in Sprague-Dawley rat at 10 mg/kg, po. Format: ADME, organism-based. Also on record: dose 10 mg/kg, route oral. As to conditions: in vivo. In outline: as §2
Data set [6] is described as follows: Tmax in Sprague-Dawley rat at 10 mg/kg, po. It counts as ADME, organism-based. On the set-up: dose 10 mg/kg, route oral. As to conditions: in vivo. In outline: as §2
Data set [7] in a line: AUC (0-infinity) in Sprague-Dawley rat at 10 mg/kg, po. Also on record: time infinity, dose 10 mg/kg, route oral. Format: ADME, organism-based. As to conditions: plasma. In outline: as §2
Data set [8] has as its target T2, Calpain-1 catalytic subunit (Homo sapiens, UniProt P07384).
T2 sequence (P07384 whole entry): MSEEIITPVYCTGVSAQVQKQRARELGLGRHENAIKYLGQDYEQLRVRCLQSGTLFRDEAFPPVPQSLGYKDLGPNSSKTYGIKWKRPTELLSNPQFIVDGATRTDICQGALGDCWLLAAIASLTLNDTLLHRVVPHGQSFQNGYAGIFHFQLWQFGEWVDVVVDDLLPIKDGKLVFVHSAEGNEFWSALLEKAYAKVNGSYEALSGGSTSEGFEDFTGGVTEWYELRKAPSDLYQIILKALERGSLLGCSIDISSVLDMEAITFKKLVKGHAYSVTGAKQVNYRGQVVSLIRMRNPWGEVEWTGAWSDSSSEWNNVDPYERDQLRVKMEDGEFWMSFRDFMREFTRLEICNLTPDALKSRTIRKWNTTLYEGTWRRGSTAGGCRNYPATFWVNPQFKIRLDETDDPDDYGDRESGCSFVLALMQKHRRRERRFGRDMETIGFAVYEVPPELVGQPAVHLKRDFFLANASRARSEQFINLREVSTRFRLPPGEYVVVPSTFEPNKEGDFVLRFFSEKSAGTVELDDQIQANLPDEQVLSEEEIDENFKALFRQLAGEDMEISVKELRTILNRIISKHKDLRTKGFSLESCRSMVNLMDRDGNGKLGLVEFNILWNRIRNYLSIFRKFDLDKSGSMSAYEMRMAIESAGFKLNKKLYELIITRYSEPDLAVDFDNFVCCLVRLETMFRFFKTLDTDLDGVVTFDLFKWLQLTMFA
Put plainly: Inhibition of human erythrocyte mu calpain. An outline of the steps:
as §3

The nature of data set [9]: Terminal half life in Sprague-Dawley rat at 3 mg/kg, iv. It counts as ADME, organism-based. On the set-up: dose 3 mg/kg, route intravenous. The settings on record: in vivo. An outline of the steps: as §2
The nature of data set [10]: AUC (0-infinity) in Sprague-Dawley rat at 3 mg/kg, iv. It counts as ADME, organism-based. On the set-up: time infinity, dose 3 mg/kg, route intravenous. As to conditions: plasma. An outline of the steps: as §2
The nature of data set [11]: Oral bioavailability in Sprague-Dawley rat. Format: ADME, organism-based. As to conditions: in vivo. In outline: as §2
The nature of data set [12]: Clearance in Sprague-Dawley rat at 3 mg/kg, iv. As to conditions: in vivo. Also on record: dose 3 mg/kg, route intravenous. It counts as ADME, organism-based. An outline of the steps: as §2
Data set [13] can be described thus: Metabolic stability in human hepatic S9 fraction after 0.5 hrs. It counts as ADME. As to conditions: liver S9 fraction, read-out: Stability. In outline:
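Compound at 5 µM final (added in acetonitrile) was incubated with human hepatic S9 in 50 mM potassium phosphate pH 7.4. An NADPH-generating system was present (3 mM MgCl2, 1 mM NADP+, 5 mM glucose-6-phosphate, 1 U/mL G6PDH). Incubation ran 30 min at 37 °C and was quenched with acetonitrile. Residual parent was measured by LC-UV or LC-MS/MS, n = 1.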

Data set [14] is described as follows: Cmax in Sprague-Dawley rat at 500 mg/kg, po. Format: ADME, organism-based. On the set-up: dose 500 mg/kg, route oral. As to conditions: in vivo. In outline: as §2
For data set [15], the system named is Rattus norvegicus. Put plainly: Neuroprotective activity in Sprague-Dawley rat ischemia-reperfusion model measured as cell density in retinal ganglion cell layer at 500 mg/kg, po. Format: functional, organism-based. Also on record: dose 500 mg/kg. In outline: as §1
Data set [16] is described as follows: Aqueous solubility at pH 7 at 25 degreeC. It counts as physicochemical.
Data set [17] in a line: Lipophilicity, log D of the compound. It counts as physicochemical. As to conditions: octanol/water.
Data set [18] is described as follows: AUC (0-infinity) in Sprague-Dawley rat at 500 mg/kg, po. Also on record: time infinity, dose 500 mg/kg, route oral. Format: ADME, organism-based. The settings on record: plasma. In outline: as §2
Data set [19] in a line: Apparent permeability from apical to basolateral side of the Caco-2 cell. The settings on record: human. Format: ADME, cell-based. Background: Caco-2 cells form a polarised layer with tight junctions and transporters.
Data set [20] in a line: Tmax in Sprague-Dawley rat at 500 mg/kg, po. Also on record: dose 500 mg/kg, route oral. The settings on record: in vivo. It counts as ADME, organism-based. An outline of the steps: as §2

The molecule `CC(C)C[C@H](NC(=S)Nc1ccccc1)C(=O)N[C@H]1CCOC1O` (stereo partly specified) registered an Activity in [1] of 6.38. In data set [2], the Vd came to 2.3 L/kg. In addition, the half-inhibitory concentration (IC50) turned out to be 190 nM in data set [3] and 86 nM in [8]. In addition, the result in data set [4] was inactive. In addition, the Cmax in data set [5] is 5.6 µM. In [6], the Tmax was 15 min. Also, the AUC(0-inf) in data set [7] is 5.7 µM·h; in data set [10], 2.6 µM·h. In data set [9], this molecule gave a half-life of 114 min. In [11], this molecule had a bioavailability of 66%. Besides, the clearance in [12] turned out to be 55 mL/min/kg. Besides, the remaining at 0.5 h in data set [13] was 100%.
The molecule `CC(C)C[C@@H](C=O)NC(=O)[C@@H](NS(=O)(=O)c1ccc(F)cc1)C(C)C` showed a Cmax in data set [14] of 9.4 µM. Further, the outcome in [15] was Active. This molecule also came in with a solubility in data set [16] of 100 µg/mL (≈ 268 µM). The Vd in data set [2] came out at 6.1 L/kg. In data set [3], this molecule yielded an IC50 of 49 nM. This molecule also displayed a logD in [17] of 1.7. Further, the values for the AUC(0-inf) in [18] and in data set [10] were 45 µM·h and 1.5 µM·h, respectively. For the same molecule, the Papp A→B in data set [19] came out at 2.6 ×10⁻⁶ cm/s. The Tmax in data set [20] was found to be 1 h. The molecule also had a half-life in data set [9] of 42 min. This molecule also showed a bioavailability in [11] of 18%. In [12], this molecule showed a clearance of 89 mL/min/kg. In addition, the remaining at 0.5 h in [13] came to 3%.
For the molecule `CC(C)C[C@@H](/C=N/NC(=O)CN(C)C)NC(=O)[C@@H](NS(=O)(=O)c1ccc(F)cc1)C(C)C`, the remaining at 0.5 h in data set [13] turned out to be 64%.
Regarding `CCCCNC(=O)C(=O)[C@H](CC(C)C)NC(=O)[C@@H](NS(=O)(=O)c1ccc(F)cc1)C(C)C`, the concentration in solution in data set [16] (solubility) came to 5.3 µg/mL (≈ 11.2 µM). Also, the remaining at 0.5 h in data set [13] came to 25%.
For `CC(C)[C@H](NS(=O)(=O)c1ccc(F)cc1)C(=O)N[C@H]1CCOC1O` (stereo partly specified), the concentration in solution in data set [16] (solubility) came to 1500 µg/mL (≈ 4160 µM). Further, the 50% inhibitory concentration (IC50) in [3] worked out at 2600 nM; in data set [8] it was 880 nM. In [13], the remaining at 0.5 h was determined as 79%.
With `CC(C)C[C@@H](C#N)NC(=O)[C@@H](NS(=O)(=O)c1ccc(F)cc1)C(C)C`, the IC50 in data set [3] and in data set [8] was greater than 100000 nM in each case.

The values above are taken from ChEMBL document CHEMBL1138043, “Exploration of orally available calpain inhibitors 2: peptidyl hemiacetal derivatives” (J Med Chem, 2006).
